In ChEMBL document CHEMBL1157101, “A series of alpha-heterocyclic carboxaldehyde thiosemicarbazones inhibit topoisomerase IIalpha catalytic activity” (J Med Chem, 2010):
pIC50, pKd: −log10 of the molar value. The source made the active and inactive calls. No cut-off for these calls is given here.

Assays:
[1] = target: T1, DNA topoisomerase 2-alpha (Homo sapiens, UniProt P11388); assay: Inhibition of human topoisomerase 2 alpha-mediated decatenation of kDNA at 100 uM after 15 mins
[2] = Antiproliferative activity against human KB/VCR cells after 72 hrs by sulforhodamine B assay; format: functional, cell-based
Outline: (§1)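 Cells seeded and exposed in triplicate to graded compound concentrations for 72 h. Suspension cells read by MTT conversion to coloured product; adherent cells read by sulforhodamine B. IC50 (50% growth inhibition versus untreated control) derived by the Logit method.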

[3] = target: T1, DNA topoisomerase 2-alpha; assay: Inhibition of human topoisomerase 2alpha binding to pBR322 DNA binding by electrophoretic mobility shift assay
Outline: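 Electrophoretic mobility shift assay. 0.2 μg supercoiled pBR322 with 200 nM human Topo IIα, ± compound, 10 min at 37 °C. Separated 90 min on 1% agarose containing 0.5 μg/mL ethidium bromide in TAE.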

[4] = target: T2, DNA topoisomerase 1 (Homo sapiens) (UniProt P11387); assay: Inhibition of human topoisomerase 1-mediated relaxation of pBR322 up to 125 uM
T2 sequence (whole entry): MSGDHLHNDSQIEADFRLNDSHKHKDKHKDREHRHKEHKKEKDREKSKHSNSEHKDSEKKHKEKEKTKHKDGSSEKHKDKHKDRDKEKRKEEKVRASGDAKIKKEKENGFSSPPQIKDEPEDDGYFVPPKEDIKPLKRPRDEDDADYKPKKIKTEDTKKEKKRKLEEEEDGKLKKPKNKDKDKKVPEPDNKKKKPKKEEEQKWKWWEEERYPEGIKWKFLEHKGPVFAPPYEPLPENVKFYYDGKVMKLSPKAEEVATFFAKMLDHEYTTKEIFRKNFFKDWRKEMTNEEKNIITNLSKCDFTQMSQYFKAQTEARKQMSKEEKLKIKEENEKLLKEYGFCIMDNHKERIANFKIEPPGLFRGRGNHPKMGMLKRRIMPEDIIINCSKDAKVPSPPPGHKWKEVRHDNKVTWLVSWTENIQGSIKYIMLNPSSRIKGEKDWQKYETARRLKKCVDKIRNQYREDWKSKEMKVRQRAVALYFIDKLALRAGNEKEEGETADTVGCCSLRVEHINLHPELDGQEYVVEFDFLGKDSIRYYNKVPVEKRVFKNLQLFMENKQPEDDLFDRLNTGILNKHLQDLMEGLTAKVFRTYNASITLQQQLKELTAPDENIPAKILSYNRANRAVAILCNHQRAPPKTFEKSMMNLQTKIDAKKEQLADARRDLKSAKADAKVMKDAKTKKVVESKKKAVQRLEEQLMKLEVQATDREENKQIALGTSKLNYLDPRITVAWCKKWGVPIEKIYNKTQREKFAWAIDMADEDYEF

HL-60 = assay: Antiproliferative activity against human HL60 cells after 72 hrs by sulforhodamine B assay; format: functional, cell-based; conditions: HL-60, 72 h, in the assay text read “MTT assay” for “sulforhodamine B assay”; outline: as §1
CCRF S-180 [5] = assay: Antitumor activity against mouse S180 cells transplanted in Kunming mouse assessed as inhibition of tumor growth at 12.5 mg/kg/day, ip for 7 days; format: functional; conditions: CCRF S-180, ip, 168 h, route intraperitoneal
Outline: (§2)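 Female Kunming mice, 7 weeks old, 18-22 g, inoculated sc in the right armpit with S-180 sarcoma. Dosing began the next day, ip daily for 7 days; normal saline given iv as control. Tumours excised and weighed after treatment. Inhibitory rate (%) = (mean control tumour weight − mean treated tumour weight)/mean control tumour weight × 100.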

KB = assay: Antiproliferative activity against human KB cells after 72 hrs by sulforhodamine B assay; format: functional, cell-based; outline: as §1
[6] = target: T1, DNA topoisomerase 2-alpha; assay: Inhibition of human topoisomerase 2alpha-mediated relaxation of pBR322 at 25 uM
[7] = target: T2, DNA topoisomerase 1 (Homo sapiens); assay: Inhibition of human topoisomerase 1-mediated relaxation of pBR322 at 100 uM
[8] = target: T1, DNA topoisomerase 2-alpha; assay: Binding affinity to human topoisomerase 2 alpha ATPase domain
Outline: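 Surface plasmon resonance. Human Topo IIα ATPase domain immobilised on CM5 chips after activation of surface carboxyl groups. Serial compound dilutions flowed over the chip and sensorgrams recorded. KD obtained by steady-state affinity fitting.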

[9] = target: T1, DNA topoisomerase 2-alpha; assay: Inhibition of topoisomerase-2 alpha in human HL60/MX2 cells assessed as antagonization of etoposide-mediated enzyme-DNA cleavage complex at 100 uM; format: cell-based
Bel-7402 = assay: Antiproliferative activity against human Bel7402 cells after 72 hrs by sulforhodamine B assay; format: functional, cell-based; conditions: Bel-7402, 72 h; outline: as §1
HT-29 [10] = assay: Cell cycle arrest in human HT-29 cells assessed as accumulation at G1 phase at 0.5 to 1 uM after 24 hrs by flow cytometry; format: functional, cell-based
Outline: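 HT-29 cells stained with propidium iodide; cell-cycle distribution determined by flow cytometry.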

[11] = target: T1, DNA topoisomerase 2-alpha; assay: Inhibition of topoisomerase-2 alpha in human HT-29 cells assessed as reversal of etoposide-mediated DNA double strand break after 1 hr measured as phosphorylated histone2A level by immunostaining; format: cell-based
Mus musculus [12] = assay: Toxicity in Kunming mouse bearing mouse S180 cells assessed as change in body weight at 25 mg/kg/day, ip for 7 days (reference value: 17.9 g); format: organism-based, CCRF S-180; design: route intraperitoneal; conditions: in vivo, 168 h
Outline: (§3)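 Female Kunming mice, 7 weeks old and 18-22 g, were inoculated sc in the right armpit with S-180 sarcoma. From the next day they received ip injections at the stated daily dose for 7 days, alongside a normal-saline control group. Body weight was recorded at the start and at the end of treatment.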

CCRF S-180 [13] = assay: Antitumor activity against mouse S180 cells transplanted in Kunming mouse assessed as inhibition of tumor growth at 25 mg/kg/day, ip for 7 days; format: functional; conditions: CCRF S-180, ip, 168 h, route intraperitoneal; outline: as §2
[14] = target: T1, DNA topoisomerase 2-alpha; assay: Inhibition of topoisomerase-2 alpha in human HL60/MX2 cells assessed as antagonization of enzyme-DNA cleavage complex at 100 uM; format: cell-based
[15] = target: T1, DNA topoisomerase 2-alpha; assay: Inhibition of human topoisomerase 2alpha-mediated relaxation of pBR322
NCI-H23 = assay: Antiproliferative activity against human NCI-H23 cells after 72 hrs by sulforhodamine B assay; format: functional, cell-based; conditions: NCI-H23, 72 h; outline: as §1
HT-29 [16] = assay: Inhibition of DNA synthesis in human HT-29 cells measured at 0.25 to 1 uM by BrdU incorporation assay; format: functional, cell-based
Outline: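 HT-29 cells; DNA synthesis measured by BrdU incorporation with flow detection.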

SGC-7901 = assay: Antiproliferative activity against human SGC7901 cells after 72 hrs by sulforhodamine B assay; format: functional, cell-based; conditions: SGC-7901, 72 h; outline: as §1
SMMC-7721 = assay: Antiproliferative activity against human SMMC7721 cells after 72 hrs by sulforhodamine B assay; format: functional, cell-based; conditions: SMMC-7721, 72 h; outline: as §1
Mus musculus [17] = assay: Toxicity in Kunming mouse bearing mouse S180 cells assessed as change in body weight at 12.5 mg/kg/day, ip for 7 days (reference value: 17.9 g); format: organism-based, CCRF S-180; design: route intraperitoneal; conditions: in vivo, 168 h; outline: as §3
[18] = Antiproliferative activity against human K562/A02 cells after 72 hrs by sulforhodamine B assay; format: functional, cell-based; conditions: K562/A02, 72 h, in the assay text read “MTT assay” for “sulforhodamine B assay”; outline: as §1
[19] = target: T1, DNA topoisomerase 2-alpha; assay: Inhibition of human topoisomerase 2alpha-mediated decatenation of kDNA
Mus musculus [20] = assay: Toxicity in Kunming mouse bearing mouse S180 cells assessed as change in body weight at 50 mg/kg/day, ip for 7 days (reference value: 17.9 g); format: organism-based, CCRF S-180; design: route intraperitoneal; conditions: in vivo, 168 h; outline: as §3
LoVo = assay: Antiproliferative activity against human LoVo cells after 72 hrs by sulforhodamine B assay; format: functional, cell-based; outline: as §1

T1 sequence (P11388 whole entry): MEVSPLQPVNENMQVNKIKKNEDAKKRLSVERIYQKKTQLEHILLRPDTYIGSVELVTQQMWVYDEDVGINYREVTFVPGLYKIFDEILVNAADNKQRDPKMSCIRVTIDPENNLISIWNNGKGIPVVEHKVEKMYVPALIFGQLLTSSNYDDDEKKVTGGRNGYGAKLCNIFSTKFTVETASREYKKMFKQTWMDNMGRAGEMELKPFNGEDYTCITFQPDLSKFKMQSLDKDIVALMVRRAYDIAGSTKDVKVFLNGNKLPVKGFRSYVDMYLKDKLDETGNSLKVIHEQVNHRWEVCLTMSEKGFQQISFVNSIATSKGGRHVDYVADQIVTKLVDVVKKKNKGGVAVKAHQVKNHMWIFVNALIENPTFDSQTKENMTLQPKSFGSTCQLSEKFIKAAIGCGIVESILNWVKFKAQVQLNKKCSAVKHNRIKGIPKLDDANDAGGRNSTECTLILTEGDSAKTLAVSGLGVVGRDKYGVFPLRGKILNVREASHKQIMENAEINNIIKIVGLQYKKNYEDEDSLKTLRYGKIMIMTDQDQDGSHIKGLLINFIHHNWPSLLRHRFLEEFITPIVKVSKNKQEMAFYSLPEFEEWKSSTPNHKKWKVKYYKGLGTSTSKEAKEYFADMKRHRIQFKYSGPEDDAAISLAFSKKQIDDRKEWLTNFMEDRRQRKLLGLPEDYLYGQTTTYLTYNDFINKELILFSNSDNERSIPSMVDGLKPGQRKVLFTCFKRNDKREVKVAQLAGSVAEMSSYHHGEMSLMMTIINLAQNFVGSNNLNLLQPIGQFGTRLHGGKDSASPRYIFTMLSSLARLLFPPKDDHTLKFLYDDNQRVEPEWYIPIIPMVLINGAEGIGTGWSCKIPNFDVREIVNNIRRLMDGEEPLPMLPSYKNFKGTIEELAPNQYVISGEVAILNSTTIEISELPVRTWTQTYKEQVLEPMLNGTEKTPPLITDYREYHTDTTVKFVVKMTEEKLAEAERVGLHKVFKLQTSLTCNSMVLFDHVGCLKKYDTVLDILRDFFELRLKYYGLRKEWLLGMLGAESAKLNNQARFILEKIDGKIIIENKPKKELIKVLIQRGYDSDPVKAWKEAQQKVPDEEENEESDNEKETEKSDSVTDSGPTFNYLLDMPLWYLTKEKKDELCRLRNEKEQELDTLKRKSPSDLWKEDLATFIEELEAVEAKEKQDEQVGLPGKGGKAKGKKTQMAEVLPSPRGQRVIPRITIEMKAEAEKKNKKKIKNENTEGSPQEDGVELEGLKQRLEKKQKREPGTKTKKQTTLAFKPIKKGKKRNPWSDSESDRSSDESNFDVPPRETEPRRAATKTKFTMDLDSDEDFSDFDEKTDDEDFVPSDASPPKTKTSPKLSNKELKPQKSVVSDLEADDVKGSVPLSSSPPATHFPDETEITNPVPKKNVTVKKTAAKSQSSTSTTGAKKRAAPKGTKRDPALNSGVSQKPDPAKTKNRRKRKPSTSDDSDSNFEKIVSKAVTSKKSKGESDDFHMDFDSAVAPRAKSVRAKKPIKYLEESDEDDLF

CN(C)C(=S)N/N=C/c1ccc2ccccc2n1
inhibition (active/not active) [1]: Active | pIC50 [2]: 6.52 | inhibition [3]: inactive | inhibition [4]: inactive | pIC50 (HL-60): 7.30 | inhibition in vivo at 12.5 mg/kg/day (CCRF S-180 [5]): 17.6% | pIC50 (KB): 6.11 | inhibition [6]: inactive | inhibition [7]: Active | pKd [8]: 4.74 | inhibition [9]: Active | pIC50 (Bel-7402): 6.74 | Activity (HT-29 [10]): Active | inhibition [11]: Dose-dependent effect | Activity (Mus musculus [12]): 23.9 g | inhibition in vivo at 25 mg/kg/day (CCRF S-180 [13]): 35.8% | inhibition [14]: inactive | inhibition [15]: Dose-dependent effect | pIC50 (NCI-H23): 7.10 | inhibition (HT-29 [16]): Dose-dependent effect | pIC50 (SGC-7901): 7.52 | pIC50 (SMMC-7721): 6.62 | Activity (Mus musculus [17]): 29 g | pIC50 [18]: 7.22 | inhibition [19]: Dose-dependent effect | Activity (Mus musculus [20]): 20 g | pIC50 (LoVo): 7.22
